According to ChEMBL document CHEMBL1122253, “Optically active catecholimidazolines: a study of steric interactions at alpha-adrenoreceptors” (1983):

Assays:
Rattus norvegicus [1] = species: Rattus norvegicus; experiment: Negative Log of ED50 used to stimulate alpha adrenergic activity in rat aorta
Rattus norvegicus [2] = species: Rattus norvegicus; experiment: Relative value for maximum contraction (10e-5 = 1.0, phenylephrine) of rat aorta.; type: functional
Summary of the method: (§1)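 Thoracic aorta: the 2-cm segment distal to the first intercostal artery, cut into strips at 75–80° to the lumen. Strips kept in PSS gassed with 95% O2/5% CO2 […], under 2-g tension with isometric force recording. After 1 h equilibration, one half-maximal phenylephrine challenge, then 1 h re-equilibration. Cumulative concentration-effect curves used about threefold steps, with washout and at least 1 h between curves.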

Rattus norvegicus [3] = species: Rattus norvegicus; experiment: Negative Log of ED50 used to inhibit alpha adrenergic activity in rat aorta; type: functional
Summary of the method: as §1

Row | Compound | pED50 (Rattus norvegicus [1]) | IA (Rattus norvegicus [2]) | pED50 (Rattus norvegicus [3])
1 | C[C@@H]1CN=C(Cc2ccc(O)c(O)c2)N1.Cl | 6.29 | 0.74 | 
2 | CN1CC[N+](C)=C1Cc1ccc(O)c(O)c1.Cl.F[B-](F)(F)F | 5.54 | 0.81 | 
3 | Cl.Oc1ccc([C@@H](O)C2=NCCN2)cc1O | 8.59 | 1 | 
4 | Cl.Oc1ccc(CC2=NC[C@@H](Cc3ccccc3)N2)cc1O | 4.44 | 0.91 | 
5 | Cl.Oc1ccc(CC2=NCCN2)cc1O | 8.59 | 1 | 
6 | C[C@H]1CN=C(Cc2ccc(O)c(O)c2)N1.Cl | 6.32 | 1 | 
7 | CN1CCN=C1Cc1ccc(O)c(O)c1.Cl |  | 0.85 | 5.84
8 | Cl.Oc1ccc([C@H](O)C2=NCCN2)cc1O | 7.67 | 1 | 
9 | Cl.Oc1ccc(CC2=NC[C@H](Cc3ccccc3)N2)cc1O | 4.33 | 1 | 
